The results in this text go back to ChEMBL document CHEMBL1135918, “Gold(III) complexes with bipyridyl ligands: solution chemistry, cytotoxicity, and DNA binding properties” (J Med Chem, 2002).

Type in all cases: functional, cell-based
Assay [1] deals with CCRF-CEM. Kind of assay: Inhibitory effect of Gold(III) complex, [Au(bipy-H)(OH)]-[PF6] on growth of cisplatin-sensitive CCRF-CEM/S human tumor cell lines. The essentials: (§1)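 Human T-lymphoblastoid leukemia CCRF-CEM/S cells, and CCRF-CEM/R cells selected by continuous exposure to rising cisplatin and kept in 10 µM cisplatin. Exponentially growing cells in RPMI1640 with 10% FCS and antibiotics at 37 °C, 5% CO2. Water-dissolved drugs applied for 72 h, growth read by Coulter counter cell counting. IC50 is 50% growth inhibition versus control.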

Assay [2] has as its system A2780. The assay is described as follows: Inhibitory effect of Gold(III) complex, [Au(bipy-H)(OH)]-[PF6] on growth of cisplatin-resistant A2780/R human tumor cell lines. An outline of the steps:
(§2)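 Human ovarian carcinoma cells (A2780/S; A2780/R derived from it by repeated 1 h weekly exposure to 50 µM; SKOV3) grown exponentially in RPMI1640 with 10% FCS and antibiotics at 37 °C, 5% CO2. Drugs dissolved in sterile bidistilled water, 72 h exposure, growth measured by sulforhodamine B assay. IC50 is the concentration inhibiting growth by 50% versus control.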

In assay [3] the test system is A2780. Kind of assay: Inhibitory effect of Gold(III) complex, [Au(bipy-H)(OH)]-[PF6] on growth of cisplatin-sensitive A2780/S human tumor cell lines. An outline of the steps: as §2
The test system of assay [4] is SK-OV-3. Kind of assay: Inhibitory effect of Gold(III) complex, [Au(bipy-H)(OH)]-[PF6] on growth of cisplatin-resistant SKOV3 human tumor cell lines. The essentials: as §2
Assay [5] deals with CCRF-CEM. The assay is described as follows: Inhibitory effect of Gold(III) complex, [Au(bipy-H)(OH)]-[PF6] on growth of cisplatin-resistant CCRF-CEM/R human tumor cell lines. An outline of the steps:
as §1

In assay [6] the test system is CCRF-CEM. Kind of assay: Inhibitory effect of Gold(III) complex, 2,2' bipy on growth of cisplatin-sensitive CCRF-CEM/S human tumor cell lines. The essentials:
as §1

Assay [7] has as its system CCRF-CEM. Kind of assay: Inhibitory effect of Gold(III) complex, 2,2' bipy on growth of cisplatin-resistant CCRF-CEM/R human tumor cell lines. The essentials: as §1
Assay [8] relates to A2780. Kind of assay: Inhibitory effect of Gold(III) complex, 2,2' bipy on growth of cisplatin-resistant A2780/R human tumor cell lines. An outline of the steps:
as §2

Assay [9] relates to SK-OV-3. The assay is described as follows: Inhibitory effect of Gold(III) complex, 2,2' bipy on growth of cisplatin-resistant SKOV3 human tumor cell lines. An outline of the steps: as §2
For assay [10], the system named is A2780. The assay is described as follows: Inhibitory effect of Gold(III) complex, 2,2' bipy on growth of cisplatin-sensitive A2780/S human tumor cell lines. An outline of the steps:
as §2

In assay [11] the test system is CCRF-CEM. The assay is described as follows: Inhibitory effect of Gold(III) complex, CDDP on growth of cisplatin-resistant CCRF-CEM/R human tumor cell lines. An outline of the steps:
as §1

Assay [12] deals with SK-OV-3. The assay is described as follows: Inhibitory effect of Gold(III) complex, CDDP on growth of cisplatin-resistant SKOV3 human tumor cell lines. The essentials: as §2
The test system of assay [13] is CCRF-CEM. The assay is described as follows: Inhibitory effect of Gold(III) complex, CDDP on growth of cisplatin-sensitive CCRF-CEM/S human tumor cell lines. An outline of the steps: as §1
Assay [14] relates to A2780. The assay is described as follows: Inhibitory effect of Gold(III) complex, CDDP on growth of cisplatin-resistant A2780/R human tumor cell lines. The essentials:
as §2

The subject of assay [15] is A2780. Kind of assay: Inhibitory effect of Gold(III) complex, CDDP on growth of cisplatin-sensitive A2780/S human tumor cell lines. An outline of the steps: as §2
Assay [16] relates to CCRF-CEM. Kind of assay: Inhibitory effect of Gold(III) complex, [Au(bipy)-(OH)2]-[PF6] on growth of cisplatin-sensitive CCRF-CEM/S human tumor cell lines. The essentials: as §1
The subject of assay [17] is SK-OV-3. The assay is described as follows: Inhibitory effect of Gold(III) complex, [Au(bipy)-(OH)2]-[PF6] on growth of cisplatin-resistant SKOV3 human tumor cell lines. An outline of the steps: as §2
The subject of assay [18] is CCRF-CEM. The assay is described as follows: Inhibitory effect of Gold(III) complex, [Au(bipy)-(OH)2]-[PF6] on growth of cisplatin-resistant CCRF-CEM/R human tumor cell lines. The essentials:
as §1

Assay [19] relates to A2780. The assay is described as follows: Inhibitory effect of Gold(III) complex, [Au(bipy)-(OH)2]-[PF6] on growth of cisplatin-sensitive A2780/S human tumor cell lines. The essentials: as §2
Assay [20] relates to A2780. Kind of assay: Inhibitory effect of Gold(III) complex, [Au(bipy)-(OH)2]-[PF6] on growth of cisplatin-resistant A2780/R human tumor cell lines. The essentials:
as §2

Where only a bound is given, the exact number is not on record here.

A word on the IC50: it is the concentration that inhibits the measured activity by half. Lower therefore signals greater potency.

Turning to “8,8-dimethyl-8,12b-dihydro-7b,12c-diazoniabenzo[a]aceanthrylen-12b-ol(gold(III)complex) with Phosphorous hexa fluoride”, the IC50 in the assay on CCRF-CEM [1] was determined as 11.9 µM; in the assay on A2780 [2] it was 8.2 µM; in the assay with A2780 [3], 3.3 µM; in the assay on SK-OV-3 [4] it was 13.3 µM; in the assay with CCRF-CEM [5] it was 51.2 µM.

As to `c1ccc(-c2ccccn2)nc1` [DIPYRIDYL], the IC50 in the assay on CCRF-CEM [6] is 51.9 µM; in the assay with CCRF-CEM [7] it was 61.7 µM; with A2780 [8], 44.8 µM; with SK-OV-3 [9], 41.3 µM; with A2780 [10], above 20 µM.

For CISPLATIN, the 50% inhibitory concentration (IC50) in the assay with CCRF-CEM [11] came to 14.1 µM; in the assay with SK-OV-3 [12] it was 21.6 µM; in the assay with CCRF-CEM [13] it was 1 µM; with A2780 [14], 15.3 µM; in the assay on A2780 [15], 1.3 µM.

For “pyrido[1',2':3,4]imidazo[1,5-a]pyridinediium-6,6-diol(gold(III)complex) with Phosphorous hexa fluoride”, the concentration for half-maximal inhibition (IC50) in the assay with CCRF-CEM [16] was 52.9 µM; with SK-OV-3 [17], 34.4 µM; in the assay on CCRF-CEM [18], 58.6 µM; with A2780 [19] it was 8.8 µM; in the assay on A2780 [20], 24.1 µM.
